Results published in ChEMBL document CHEMBL4396869, “Design and Synthesis of Selective Phosphodiesterase 4D (PDE4D) Allosteric Inhibitors for the Treatment of Fragile X Syndrome and Other Brain Disorders” (J Med Chem, 2019).
In brackets after ≈: the same amount, converted by molar mass. Activity calls are given as the source filed them. The rule behind the calls is not given here.

Columns and labels:
[1] = target: 3',5'-cyclic-AMP phosphodiesterase 4B (Homo sapiens, UniProt Q07343, S133D); assay: (§1) Inhibition of recombinant human His6-tagged PDE4B1 UCR1 S133D mutant expressed in baculovirus infected Sf9 insect cells using cAMP as substrate preincubated for 5 to 10 mins followed by substrate addition and measured for 10 mins by yeast myokinase/pyruvate kinase/lactate dehydrogenase-coupled fluorescence assay
[2] = as §1, with “human wild-type” for “human”, “PDE4D7” for “PDE4B1”, “domain (S129 residues)” for “S133D mutant”
[3] = as §1, with “PDE4D7” for “PDE4B1”, “S129D” for “S133D”
Homo sapiens [4] = species on record: Homo sapiens; assay: Selectivity ratio of IC50 for recombinant human His6-tagged PDE4B1 UCR1 S133D mutant expressed in baculovirus infected Sf9 insect cells to IC50 for recombinant human His6-tagged PDE4D7 UCR1 S129D mutant expressed in baculovirus infected Sf9 insect cells
Homo sapiens [5] = species on record: Homo sapiens; assay: Selectivity ratio of IC50 for recombinant human wild-type His6-tagged PDE4D7 UCR1 domain (S129 residues) expressed in baculovirus infected Sf9 insect cells to IC50 for recombinant human His6-tagged PDE4D7 UCR1 S129D mutant expressed in baculovirus infected Sf9 insect cells
Mus musculus [6] = assay: Induction of emesis in ICR mouse assessed as reduction in ketamine/xylazine-induced duration of anesthesia at 0.1 mg/kg, ip pretreated for 15 mins followed by ketamine/xylazine addition; format: organism-based; conditions: in vivo
Summary of the method: (§2)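 Male ICR mice, 25–30 g. Test agents given by oral gavage in 5% DMSO, 5% Solutol in PBS, or rolipram IP; ketamine (80 mg/kg) plus xylazine (10 mg/kg) IP given 30 min after PO or 15 min after IP dosing. Endpoint: time from loss to return of righting reflex.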

Mus musculus [7] = assay: Memory enhancement effect in ICR mouse assessed as improvement in novel object discrimination at 0.1 mg/kg, ip […] measured for 5 mins by open field test; format: functional, organism-based
Summary of the method: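 Male ICR mice (25–30 g) in open field box; habituation 10 min day 1, training with two identical objects 5 min day 2, test with familiar and novel object 5 min day 3 (24 h delay). Exploration times recorded; discrimination index d2 = (b − a)/(a + b). Oral dosing in 5% DMSO, 5% Solutol in PBS; rolipram given parenterally.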

[8] = Therapeutic index, ratio of compound effect for induction of emesis in ICR mouse assessed as reduction in ketamine/xylazine-induced duration of anesthesia at 10 to 30 mg/kg, po to compound effect for memory enhancement effect in ICR mouse assessed as improvement in novel object discrimination at 1 to 3 mg/kg, po; format: toxicity, organism-based; conditions: in vivo
Summary of the method: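 Male ICR mice (25–30 g) were gavaged with compound in 5% DMSO, 5% Solutol in PBS. Object recognition ran as 10 min habituation on day 1, 5 min training on day 2 and 5 min testing on day 3, scored as d2 = (b−a)/(a+b). Thirty minutes after an oral dose, ketamine 80 mg/kg plus xylazine 10 mg/kg was given IP, and anesthesia duration was timed from loss to return of the righting reflex. The index compares effective doses in the two tests.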

[9] = Inhibition of recombinant human His6-tagged PDE4D7 UCR1 S129D mutant expressed in baculovirus infected Sf9 insect cells using cAMP as substrate preincubated for 5 to 10 mins followed by substrate addition and measured for 10 mins in presence of BSA by yeast myokinase/pyruvate kinase/lactate dehydrogenase-coupled fluorescence assay
[10] = Stability in mouse liver microsomes assessed as parent compound remaining at 1 uM measured after 30 mins by LC-MS/MS analysis; format: ADME, Microsome; conditions: read-out: Stability
Summary of the method: (§3)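 Liver microsome stability run by a contract lab using standard protocols. Parent compound remaining measured after 30 min incubation.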

[11] = Protein binding in human plasma; format: ADME, cell-free; conditions: read-out: PPB
[12] = Stability in rat liver microsomes assessed as parent compound remaining at 1 uM measured after 30 mins by LC-MS/MS analysis; format: ADME, Microsome; conditions: read-out: Stability; summary of the method: as §3
[13] = Permeability across apical to basal side in MDCK-MDR1 cells; format: ADME, cell-based, Canis lupus familiaris; conditions: dog
Summary of the method: (§4)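 Cellular permeability in MDCK-MDR1 cells, apical-to-basal and basal-to-apical, run by a contract lab using standard protocols. Efflux ratio taken as B-A/A-B.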

[14] = Ratio of AUC in po dosed mouse brain to plasma; format: ADME, organism-based
Summary of the method: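 Mice were dosed orally in 5% DMSO, 5% Solutol, 90% PBS. Drug exposure was measured in plasma and brain, and the ratio was taken from brain AUC over plasma AUC.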

Cytochrome P450 2C19 = Cytochrome P450 2C19 (Homo sapiens, UniProt P33261); assay: Inhibition of […] (unknown origin) by fluorescence-based assay; format: ADME
Summary of the method: (§5)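 CYP inhibition run with a fluorescent substrate by a contract laboratory under standard protocols; IC50 reported.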

[15] = Aqueous kinetic solubility of the compound at pH 7 at 100 uM measured after 1 hr; format: physicochemical; conditions: buffer, pH 7, 1 h
[16] = Stability in human liver microsomes assessed as parent compound remaining at 1 uM measured after 30 mins by LC-MS/MS analysis; format: ADME, Microsome; conditions: read-out: Stability; summary of the method: as §3
[17] = Stability in dog liver microsomes assessed as parent compound remaining at 1 uM measured after 30 mins by LC-MS/MS analysis; format: ADME, Canis lupus familiaris, Microsome; conditions: read-out: Stability; summary of the method: as §3
[18] = Half life in po dosed mouse brain; format: ADME, organism-based; conditions: in vivo
Cytochrome P450 2C9 = Cytochrome P450 2C9 (Homo sapiens, UniProt P11712); assay: Inhibition of CYP2C9 (unknown origin) by fluorescence-based assay; format: ADME; summary of the method: as §5
[19] = Solubility of the compound in FaSSIF; format: physicochemical; conditions: simulated gi fluid
Summary of the method: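 Kinetic solubility measured in fasted state simulated intestinal fluid (FaSSIF), run by a contract lab using standard protocols.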

[20] = Oral bioavailability in mouse; format: ADME, organism-based; conditions: in vivo
Cytochrome P450 3A4 = Cytochrome P450 3A4 (Homo sapiens, UniProt P08684); assay: Inhibition of CYP3A4 (unknown origin) by fluorescence-based assay; format: ADME; summary of the method: as §5
Mus musculus [21] = assay: Induction of emesis in ICR mouse assessed as reduction in ketamine/xylazine-induced duration of anesthesia at 10 to 30 mg/kg, po pretreated for 30 mins followed by ketamine/xylazine addition; format: organism-based; conditions: in vivo; summary of the method: as §2
[22] = Efflux ratio of permeability across basal to apical side over apical to basal side in MDCK-MDR1 cells; format: ADME, cell-based, Canis lupus familiaris; conditions: dog
[23] = Stability in monkey liver microsomes assessed as parent compound remaining at 1 uM measured after 30 mins by LC-MS/MS analysis; format: ADME, Macaca mulatta, Microsome; conditions: rhesus monkey, read-out: Stability; summary of the method: as §3
[24] = Permeability across basal to apical side in MDCK-MDR1 cells; format: ADME, cell-based, Canis lupus familiaris; conditions: dog; summary of the method: as §4
[25] = Stability in Wistar rat hepatocytes assessed as parent compound remaining measured after 4 hrs by LC-UV/MS/MS analysis; format: ADME, cell-based, Hepatocyte; conditions: read-out: Stability
Summary of the method: (§6)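 Metabolite identification run with cryopreserved hepatocytes from male Wistar rats and from humans, 0.5×10^6 cells/mL in suspension, incubated 4 h at 37 °C. Incubation medium analysed by LC-UV/MS/MS.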

[26] = Protein binding in rat plasma; format: ADME, cell-free; conditions: read-out: PPB
[27] = Protein binding in dog plasma; format: ADME, cell-free, Canis lupus familiaris; conditions: read-out: PPB
[28] = Stability in human hepatocytes assessed as parent compound remaining measured after 4 hrs by LC-UV/MS/MS analysis; format: ADME, cell-based, Hepatocyte; conditions: read-out: Stability; summary of the method: as §6
Mus musculus [29] = assay: Memory enhancement effect in ICR mouse assessed as improvement in novel object discrimination at 1 to 3 mg/kg, po administered via gavage measured for 5 mins by open field test; format: functional, organism-based
Summary of the method: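 Male ICR mice (25–30 g), dosed by oral gavage in 5% DMSO, 5% Solutol in PBS. Three phases in an open field box: 10 min habituation on day 1, 5 min training with identical objects on day 2, 5 min test with familiar and novel objects on day 3 (24 h delay). Exploration times recorded; discrimination index d2 = (b − a)/(a + b).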

[30] = Half life in po dosed mouse plasma; format: ADME, organism-based; conditions: in vivo
[31] = Protein binding in mouse plasma; format: ADME, cell-free; conditions: read-out: PPB
Cytochrome P450 2D6 = Cytochrome P450 2D6 (Homo sapiens, UniProt P10635); assay: Inhibition of CYP2D6 (unknown origin) by fluorescence-based assay; format: ADME; summary of the method: as §5
Cytochrome P450 2D6, sequence (P10635 whole entry): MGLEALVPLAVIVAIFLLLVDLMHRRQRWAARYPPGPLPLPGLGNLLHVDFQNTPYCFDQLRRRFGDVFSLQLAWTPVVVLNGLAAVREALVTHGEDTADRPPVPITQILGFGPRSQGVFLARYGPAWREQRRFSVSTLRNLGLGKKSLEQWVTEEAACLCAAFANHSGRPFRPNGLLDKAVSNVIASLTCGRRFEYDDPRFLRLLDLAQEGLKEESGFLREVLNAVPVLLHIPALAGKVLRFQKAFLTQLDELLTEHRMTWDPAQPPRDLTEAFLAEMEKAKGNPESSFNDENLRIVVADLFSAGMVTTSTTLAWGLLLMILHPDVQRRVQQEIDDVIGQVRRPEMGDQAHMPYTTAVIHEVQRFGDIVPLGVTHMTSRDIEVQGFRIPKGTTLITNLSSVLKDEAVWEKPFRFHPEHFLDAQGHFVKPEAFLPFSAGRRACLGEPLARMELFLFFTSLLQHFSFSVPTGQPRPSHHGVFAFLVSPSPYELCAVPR

3',5'-cyclic-AMP phosphodiesterase 4B, sequence (Q07343 whole entry S133D): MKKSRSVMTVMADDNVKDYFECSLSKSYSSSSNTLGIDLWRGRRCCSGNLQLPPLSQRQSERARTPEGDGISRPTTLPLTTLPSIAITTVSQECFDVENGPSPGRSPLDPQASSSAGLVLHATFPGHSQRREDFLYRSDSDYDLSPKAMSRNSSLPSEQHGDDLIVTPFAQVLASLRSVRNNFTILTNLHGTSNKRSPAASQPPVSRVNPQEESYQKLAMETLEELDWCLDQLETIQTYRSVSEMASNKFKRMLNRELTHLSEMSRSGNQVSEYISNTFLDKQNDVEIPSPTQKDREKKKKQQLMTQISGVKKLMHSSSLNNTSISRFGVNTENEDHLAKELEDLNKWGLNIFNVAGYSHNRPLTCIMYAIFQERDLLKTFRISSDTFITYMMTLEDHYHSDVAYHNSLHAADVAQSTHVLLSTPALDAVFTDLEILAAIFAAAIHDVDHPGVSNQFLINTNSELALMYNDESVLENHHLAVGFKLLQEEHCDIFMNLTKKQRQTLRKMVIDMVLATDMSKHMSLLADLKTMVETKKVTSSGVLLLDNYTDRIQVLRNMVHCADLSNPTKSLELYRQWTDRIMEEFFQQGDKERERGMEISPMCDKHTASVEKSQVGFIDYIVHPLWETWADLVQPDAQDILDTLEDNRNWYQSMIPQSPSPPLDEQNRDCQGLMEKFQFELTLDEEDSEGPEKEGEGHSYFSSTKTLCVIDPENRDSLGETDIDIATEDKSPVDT
Cytochrome P450 3A4, sequence (P08684 whole entry): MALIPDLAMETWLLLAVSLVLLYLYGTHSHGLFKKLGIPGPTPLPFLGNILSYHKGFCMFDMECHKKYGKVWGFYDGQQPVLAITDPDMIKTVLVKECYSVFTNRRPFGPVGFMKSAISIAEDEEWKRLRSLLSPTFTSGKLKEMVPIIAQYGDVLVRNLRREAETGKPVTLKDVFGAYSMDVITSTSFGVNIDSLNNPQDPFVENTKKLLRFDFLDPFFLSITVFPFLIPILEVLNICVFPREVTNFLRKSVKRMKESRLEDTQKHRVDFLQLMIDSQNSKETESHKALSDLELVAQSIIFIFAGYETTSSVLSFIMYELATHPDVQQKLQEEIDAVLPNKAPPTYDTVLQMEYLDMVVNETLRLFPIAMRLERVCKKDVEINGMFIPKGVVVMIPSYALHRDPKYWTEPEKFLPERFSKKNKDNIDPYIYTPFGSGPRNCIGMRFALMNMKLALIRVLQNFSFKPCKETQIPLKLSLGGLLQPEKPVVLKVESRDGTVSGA
Cytochrome P450 2C19, sequence (P33261 whole entry): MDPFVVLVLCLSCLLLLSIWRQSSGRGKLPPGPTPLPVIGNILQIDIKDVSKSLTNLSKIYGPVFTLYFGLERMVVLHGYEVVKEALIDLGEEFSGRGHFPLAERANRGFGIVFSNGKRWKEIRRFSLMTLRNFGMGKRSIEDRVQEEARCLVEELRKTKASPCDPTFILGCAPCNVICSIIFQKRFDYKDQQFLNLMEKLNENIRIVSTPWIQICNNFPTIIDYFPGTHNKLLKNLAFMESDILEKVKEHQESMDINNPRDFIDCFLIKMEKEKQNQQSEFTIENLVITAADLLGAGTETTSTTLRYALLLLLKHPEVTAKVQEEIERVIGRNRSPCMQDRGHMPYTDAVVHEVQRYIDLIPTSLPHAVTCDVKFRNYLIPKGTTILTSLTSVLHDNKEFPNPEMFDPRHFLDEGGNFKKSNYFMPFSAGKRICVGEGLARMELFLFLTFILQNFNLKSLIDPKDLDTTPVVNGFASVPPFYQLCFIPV
Cytochrome P450 2C9, sequence (P11712 whole entry): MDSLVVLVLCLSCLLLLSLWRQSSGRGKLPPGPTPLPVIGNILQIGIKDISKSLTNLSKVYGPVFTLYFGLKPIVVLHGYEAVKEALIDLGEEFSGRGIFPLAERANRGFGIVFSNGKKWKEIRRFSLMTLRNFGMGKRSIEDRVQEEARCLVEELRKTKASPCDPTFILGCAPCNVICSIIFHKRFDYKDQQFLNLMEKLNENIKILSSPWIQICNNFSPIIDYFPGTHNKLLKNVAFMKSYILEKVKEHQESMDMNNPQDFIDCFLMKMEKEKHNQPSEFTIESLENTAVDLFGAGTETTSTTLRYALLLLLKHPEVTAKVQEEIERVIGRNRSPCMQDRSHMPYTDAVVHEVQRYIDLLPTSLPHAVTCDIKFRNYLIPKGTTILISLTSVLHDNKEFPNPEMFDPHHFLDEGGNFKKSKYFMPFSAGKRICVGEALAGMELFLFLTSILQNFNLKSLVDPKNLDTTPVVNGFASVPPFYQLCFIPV

## CCc1cc(Oc2ccc(CC(N)=O)cc2)nc(-c2cccc(Cl)c2)n1
[1]
  IC50: 953 nM
[2]
  IC50: 2430 nM
[3]
  IC50: 35 nM

## NC(=O)Cc1ccc(S(=O)(=O)c2cc(-c3cccc(Cl)c3)nc3c2CCC3)cc1
[1]
  IC50: 3830 nM
[3]
  IC50: 475 nM

## CN(c1ccc(CC(N)=O)cc1)c1cc(-c2cccc(Cl)c2)nc2c1CCC2
[1]
  IC50: 3290 nM
[3]
  IC50: 733 nM

## CCc1nc(Nc2ccc(C(C)C(=O)O)cc2)nc(-c2cccc(Cl)c2)n1 (stereo not drawn)
[1]
  IC50: 1090 nM
[2]
  IC50: > 10000 nM
Homo sapiens [4]
  Ratio IC50: 11
[3]
  IC50: 96 nM

## CCc1nc(Nc2ccc(CCCO)cc2)nc(-c2cccc(Cl)c2)n1
[1]
  IC50: 11 nM
[2]
  IC50: 27 nM
[3]
  IC50: 0.2 nM

## CCc1cc(Cc2ccc(CCO)cc2)nc(-c2cccc(Cl)c2)n1
[1]
  IC50: 584 nM
[2]
  IC50: 534 nM
[3]
  IC50: 2 nM

## NC(=O)CCc1ccc(Nc2cc(-c3cccc(Cl)c3)nc3c2CCC3)cc1
[1]
  IC50: 166 nM
[2]
  IC50: 1280 nM
[3]
  IC50: 35 nM

## CCc1nc(Nc2ccc(CC(N)=O)cc2)nc(-c2cccc(Cl)c2)n1
Homo sapiens [5]
  Ratio IC50: 41
[1]
  IC50: 48 nM
[2]
  IC50: 203 nM
Homo sapiens [4]
  Ratio IC50: 10
[3]
  IC50: 5 nM

## COc1ccc(C2CNC(=O)C2)cc1OC1CCCC1 (stereo not drawn) [ROLIPRAM]
Mus musculus [6]
  Activity: Toxic
Mus musculus [7]
  Activity: Active

## CCc1cc(Cc2ccc(CC(N)=O)cc2)nc(-c2cccc(Cl)c2)n1
[8]
  selectivity ratio: 10
[9]
  inhibition: Active
[10]
  remaining at 0.5 h, 1 µM: 54 to 90%
[11]
  fraction unbound: 0.002 to 0.005
[12]
  remaining at 0.5 h, 1 µM: 54 to 90%
[13]
  permeability: 24.1 ×10⁻⁶ cm/s
Homo sapiens [5]
  Ratio IC50: 184
[14]
  Ratio AUC: 2.7
Cytochrome P450 2C19
  IC50: 29000 nM
[15]
  Kinetic_solubility: < 1.6 µM
[16]
  remaining at 0.5 h, 1 µM: 54 to 90%
[17]
  remaining at 0.5 h, 1 µM: 54 to 90%
[18]
  t1/2: 26.4 min
Cytochrome P450 2C9
  IC50: > 100000 nM
[19]
  solubility: 100 µM (≈ 36.6 µg/mL)
[20]
  bioavailability: 53%
Cytochrome P450 3A4
  IC50: 5900 nM
Mus musculus [21]
  Activity: Toxic
[1]
  IC50: 225 nM
[22]
  Ratio: 0.9
[2]
  IC50: 313 nM
[23]
  remaining at 0.5 h, 1 µM: 54 to 90%
[24]
  permeability: 22 ×10⁻⁶ cm/s
Homo sapiens [4]
  Ratio IC50: 132
[25]
  remaining at 4 h: 66.8%
[3]
  IC50: 1.7 nM
[26]
  fraction unbound: 0.002 to 0.005
[27]
  fraction unbound: 0.002 to 0.005
[28]
  remaining at 4 h: 93.2%
Mus musculus [29]
  Activity: Active
[30]
  t1/2: 27.6 min
[31]
  fraction unbound: 0.002 to 0.005
Cytochrome P450 2D6
  IC50: > 100000 nM

## OCCc1ccc(Nc2cc(-c3cccc(Cl)c3)nc3c2CCC3)cc1
Homo sapiens [5]
  Ratio IC50: 226
[1]
  IC50: 562 nM
[2]
  IC50: 2110 nM
Homo sapiens [4]
  Ratio IC50: 60
[3]
  IC50: 9 nM

## NC(=O)Cc1ccc(Nc2cc(-c3cccc(Cl)c3)nc3c2CCC3)cc1
Homo sapiens [5]
  Ratio IC50: 40
[1]
  IC50: 136 nM
[2]
  IC50: 1660 nM
Homo sapiens [4]
  Ratio IC50: 3
[3]
  IC50: 42.1 nM

## O=C(O)Cc1ccc(Nc2cc(-c3cccc(Cl)c3)nc3c2CCC3)cc1
[1]
  IC50: 1640 nM
Homo sapiens [4]
  Ratio IC50: 1
[3]
  IC50: 1160 nM
